These results are taken from ChEMBL document CHEMBL1914422, “Activation of the c-Jun N-terminal kinase/activating transcription factor 3 (ATF3) pathway characterizes effective arylated diazeniumdiolate-based nitric oxide-releasing anticancer prodrugs” (J Med Chem, 2011).

One data set deals with NCI-H2122. Nature of the data set: Antiproliferative activity against human NCI-H2122 cells after 72 hrs by MTT assay. The format is functional, cell-based. The settings on record: NCI-H2122, 72 h. The method in brief: (§1)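 Compounds (10 mM DMSO stocks, final DMSO ≤0.1%) added at increasing concentrations in PBS, incubated 72 h at 37 °C. MTT read-out, six repeats per concentration, at least two independent experiments.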
In general terms: Formazan colour is commonly taken as a measure of viable cells.

The test system of data set [1] is NCI-H1703. Put plainly: Induction of apoptosis in human NCI-H1703 cells assessed as caspase 3 activation after 1 to 6 hrs by Western blot analysis. The data set is classed as functional, cell-based. In general terms: In western blotting, separated proteins are transferred to a membrane and probed.
Data set [2] concerns Mus musculus. Put plainly: Induction of JNK phosphorylation in human NCI-H1703 cells xenografted NCr nu/nu Charles river mouse tumor assessed as increase in ATF3 protein level at 8 umol/kg, iv administered 3 times a week for 3 weeks by immunohistochemical analysis. The data set is classed as functional, organism-based. In a few lines: (§2)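 H1703 xenografts in female athymic NCr-nu/nu mice, dosed i.v. three times weekly for 3 weeks in 2.25% P-123/PBS. Tumors taken 2 h after the last dose were immunostained for phospho-SAPK/JNK and ATF3. Intensity graded negative, very weak, weak, moderate or strong.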
(Xenograft models place foreign cells or tissue in a host animal.)

The test system of data set [3] is NCI-H1703. Nature of the data set: Antiproliferative activity against human NCI-H1703 cells after 72 hrs by MTT assay. The format is functional, cell-based. The settings on record: NCI-H1703, 72 h. In a few lines:
as §1

In data set [4] the test system is NCI-H1703. Put plainly: Induction of apoptosis in human NCI-H1703 cells assessed as caspase 7 activation after 1 to 6 hrs by Western blot analysis. The data set is classed as functional, cell-based.
Data set [5] relates to NCI-H1703. Nature of the data set: Induction of apoptosis in human NCI-H1703 cells assessed as PARP cleavage after 1 to 6 hrs by Western blot analysis. The data set is classed as functional, cell-based.
The nature of data set [6]: Antiproliferative activity against human NCI-H1944 cells after 72 hrs by MTT assay. The format is functional, cell-based. Conditions: NCI-H1944, 72 h. The method in brief:
as §1

The nature of data set [7]: Activation of JNK phosphorylation in human NCI-H1703 cells assessed as increase in ATF3 protein level at 1 uM by Western blot analysis. The data set is classed as cell-based.
For data set [8], the system named is Mus musculus. Put plainly: Toxicity in human NCI-H1703 cells xenografted athymic NCr nu/nu Charles river mouse assessed as change in body weight at 8 umol/kg, iv administered 3 times a week for 3 weeks (reference value: 22.2 +/- 0.4g). The data set is classed as organism-based. The settings on record: in vivo, 504 h. In a few lines: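 Xenografted female athymic NCr-nu/nu mice (H1703, 5×10^6 cells s.c.) dosed i.v. three times weekly for 3 weeks in 2.25% P-123/PBS vehicle. Body weights recorded before each injection and compared with vehicle-treated controls at start and end.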

Data set [9] deals with Mus musculus. Nature of the data set: Induction of JNK phosphorylation in human NCI-H1703 cells xenografted NCr nu/nu Charles river mouse tumor at 8 umol/kg, iv administered 3 times a week for 3 weeks by immunohistochemical analysis. The data set is classed as functional, organism-based. In a few lines: as §2
Data set [10] is described as follows: Chemical stability of the compound in aqueous phosphate buffered saline assessed as half life at pH 7.4 in presence of 4 mM glutathione. Conditions: gsh. The data set is classed as physicochemical.
The subject of the next data set is NCI-H441. Put plainly: Antiproliferative activity against human NCI-H441 cells after 72 hrs by MTT assay. The data set is classed as functional, cell-based. The settings on record: NCI-H441, 72 h. In a few lines:
as §1

Data set [11] is described as follows: Activation of JNK phosphorylation in human NCI-H1703 cells assessed as increase in ATF3 protein level at 1 uM within 2 hrs by Western blot analysis. The data set is classed as cell-based.
Data set [12] can be described thus: Antiproliferative activity against human NCI-H1373 cells after 72 hrs by MTT assay. The data set is classed as functional, cell-based. Conditions: NCI-H1373, 72 h. The method in brief:
as §1

Data set [13] relates to NCI-H1703. Nature of the data set: Antitumor activity against human NCI-H1703 cells xenografted in NCr nu/nu Charles river mouse assessed as tissue death in tumor at 8 umol/kg, iv administered 3 times a week for 3 weeks by H and E staining method relative to control. The format is functional, organism-based. The method in brief: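 Female athymic NCr-nu/nu mice, 7 weeks old, received 5×10^6 H1703 cells s.c. in the flank. Once tumors reached ≥2×2×2 mm, dosing was i.v. by tail vein three times weekly for 3 weeks in 2.25% P-123/PBS vehicle. Tumors excised 2 h after the last dose, H&E stained, and scored for areas of cell death against vehicle controls.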

Data set [14] deals with NCI-H1703. Nature of the data set: Antitumor activity against human NCI-H1703 cells xenografted in athymic NCr nu/nu Charles river mouse assessed as reduction of tumor growth at 8 umol/kg, iv administered 3 times a week for 3 weeks relative to vehicle treated control. The format is functional, organism-based. In a few lines:
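H1703 xenografts (5×10^6 cells s.c., flank) in 7-week-old female athymic NCr-nu/nu mice, treated from tumor size ≥2×2×2 mm. Dosing i.v. (tail vein) three times weekly for 3 weeks in 2.25% P-123/PBS. Mice killed 2 h after the last dose; tumors excised and weighed. 13–15 mice/group; Mann-Whitney test against vehicle.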

Data set [15] can be described thus: Activation of JNK phosphorylation at Thr183 and Tyr185 in human NCI-H1703 cells at 1 uM within 30 mins by Western blot analysis. The data set is classed as cell-based.

The structures appear in SMILES notation. The source made the active and inactive calls. The calls are words filed in the database; no cut-off is given here.

The IC50 is the concentration that inhibits the measured activity by half. With `CCOC(=O)N1CCN(/[N+]([O-])=N/Oc2cc(C)c([N+](=O)[O-])cc2[N+](=O)[O-])CC1`, the IC50 was 7 µM in the data set with NCI-H2122; 0.97 µM in the data set with NCI-H1703 [3]; > 10 µM in [6]; 1.61 µM in the data set with NCI-H441; 1.86 µM in data set [12]. For the same molecule, the result (with NCI-H1703 [1]; in the data set with Mus musculus [2]; in the data set with NCI-H1703 [4]; in the data set with NCI-H1703 [5]; in data set [7]; in the data set on Mus musculus [9]) was inactive. Also, the result (in data set [11]; with NCI-H1703 [13]; in data set [15]) was inactive. Also, the Activity in the data set on Mus musculus [8] is reported as 24.5 g. Also, in data set [10], the t1/2 was determined as 71.5 min. For the same molecule, the “growth inhibition (GI)” value in the data set on NCI-H1703 [14] is “inactive”.
In the case of `CCOC(=O)N1CCCN(/[N+]([O-])=N/Oc2cc(OC)c([N+](=O)[O-])cc2[N+](=O)[O-])CC1`, the half-maximal inhibitory concentration (IC50) is 10 µM with NCI-H2122; 1.82 µM in the data set with NCI-H1703 [3]; > 10 µM in data set [6]; 3.15 µM in the data set on NCI-H441; 3.08 µM in [12]. Further, the t1/2 in data set [10] turned out to be 59.6 min. In data set [15], the outcome was inactive.
Regarding `CCOC(=O)N1CCCN(/[N+]([O-])=N/Oc2cc(C)c([N+](=O)[O-])cc2[N+](=O)[O-])CC1`, the IC50 in the data set on NCI-H2122 was 10 µM; with NCI-H1703 [3] it was 1.66 µM; in data set [6] it was > 10 µM; in the data set with NCI-H441 it was 2.02 µM; in data set [12], 3 µM. The t1/2 in data set [10] came out at 25.7 min. Further, the outcome in [15] was inactive.
With `CCOC(=O)N1CCN(/[N+]([O-])=N/Oc2cc(OC)c([N+](=O)[O-])cc2[N+](=O)[O-])CC1`, the half-inhibitory concentration (IC50) in the data set on NCI-H2122 was 5.78 µM; with NCI-H1703 [3] it was 1.57 µM; in [6], > 10 µM; in the data set on NCI-H441, 2.5 µM; in data set [12], 2.1 µM. In addition, the t1/2 in [10] was determined as 38.6 min. The outcome in data set [15] was inactive.
